Measurements published in ChEMBL document CHEMBL1123290, “Synthesis, antimalarial activity, and quantitative structure-activity relationships of tebuquine and a series of related 5-[(7-chloro-4-quinolinyl)amino]-3-[(alkylamino)methyl] [1,1'-biphenyl]-2-ols and N omega-oxides” (1986).

Assays:
Type in all cases: functional
[1] = tested on: Plasmodium berghei; assay: Change in mean survival time for control (average 6.2 days) versus treated mice (Mus musculus) 72 hrs after 5 mg/kg subcutaneous dose
[2] = tested on: Plasmodium berghei; assay: Change in mean survival time for control (average 6.2 days) versus treated mice (Mus musculus) 72 hrs after 640 mg/kg subcutaneous dose
[3] = tested on: Plasmodium berghei; assay: Change in mean survival time for control (average of 6.2 days) versus treated mice (Mus musculus) 72 hrs after 80 mg/kg subcutaneous dose
[4] = tested on: Plasmodium berghei; assay: Change in mean survival time for control (average 6.2 days) versus treated mice (Mus musculus) 72 hrs after […] subcutaneous dose
[5] = tested on: Plasmodium berghei; assay: Change in mean survival time for control (average 6.2 days) versus treated mice (Mus musculus) 72 hrs after 10 mg/kg subcutaneous dose
[6] = tested on: Plasmodium berghei; assay: Change in mean survival time for control (average 6.2 days) versus treated mice (Mus musculus) 72 hrs after 160 mg/kg subcutaneous dose
[7] = tested on: Plasmodium berghei; assay: Change in mean survival time for control (average 6.2 days) versus treated mice (Mus musculus) 72 hrs after […] subcutaneous dose
[8] = tested on: Plasmodium berghei; assay: Change in mean survival time for control (average 6.2 days) versus treated mice (Mus musculus) 72 hrs after 20 mg/kg subcutaneous dose
[9] = tested on: Plasmodium berghei; assay: Change in mean survival time for control (average 6.2 days) versus treated mice (Mus musculus) 72 hrs after 320 mg/kg subcutaneous dose
[10] = tested on: Plasmodium berghei; assay: Difference in mean survival time in mice (Mus musculus) (control = 6.2 days) after single 40mg/kg subcutaneous dose 72hr post infection
[11] = tested on: Plasmodium berghei; assay: Antimalarial activity as 60-day survivors in Plasmodium berghei infected mice (Mus musculus) after single 160mg/kg subcutaneous dose 72 hr post infection
In short: (§1)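 Mice were infected with a normal drug-sensitive Plasmodium berghei strain. At 72 h postinfection each received one subcutaneous dose of compound dissolved or suspended in peanut oil, in five-mouse groups per dose. The read-out was the number of mice alive at 60 days postinfection, which were scored as cured.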

[12] = tested on: Plasmodium berghei; assay: Antimalarial activity as 60-day survivors in infected mice (Mus musculus) after single 320mg/kg subcutaneous dose 72 hr post infection; in short: as §1
[13] = tested on: Mus musculus; assay: Antimalarial activity, administered as a single subcutaneous dose of 40 mg/kg, 72 hrs post infection measured as number of mice (Mus musculus) surviving at 60 days post infection; in short: as §1
[14] = tested on: Mus musculus; assay: Antimalarial activity, administered as a single subcutaneous dose of 640 mg/kg, 72 hrs post infection measured as number of mice (Mus musculus) surviving at 60 days post infection; in short: as §1
[15] = tested on: Mus musculus; assay: Antimalarial activity, administered as a single subcutaneous dose of 80 mg/kg, 72 hrs post infection measured as number of mice (Mus musculus) surviving at 60 days post infection; in short: as §1
[16] = tested on: Plasmodium berghei; assay: Antimalarial activity in primary screen
[17] = tested on: Plasmodium berghei; assay: Antimalarial activity as 60-day survivors in infected mice (Mus musculus) after single 20 mg/kg subcutaneous dose 72hr post infection; in short: as §1

Row | SMILES | Delta MST [1] [days] | Delta MST [2] [days] | Delta MST [3] [days] | Delta MST [4] [days] | Delta MST [5] [days] | Delta MST [6] [days] | Delta MST [7] [days] | Delta MST [8] [days] | Delta MST [9] [days] | Delta MST [10] [days] | No. of mice cured [11] | No. of mice cured [12] | No. of mice cured [13] | No. of mice cured [14] | No. of mice cured [15] | ED30 [16] [mg/kg] | No. of mice cured [17]
1 | CCCN(CCC)Cc1cc(Nc2ccnc3cc(Cl)ccc23)cc(-c2ccc(Cl)cc2)c1O | 3.8 | 18.1 | 27.6 | 0.4 | 6.8 | 26.6 | 0.8 | 11.2 | 29.6 | 24.4 | 2 | 4 | 1 | 3 | 3 |  | 
2 | CCN(CC)Cc1cc(Nc2ccnc3cc(Cl)ccc23)cc(-c2ccncc2)c1O | 1.9 | 25 | 11.5 | -0.1 | 2.1 | 21.7 | 0.5 | 5.5 | 21.2 | 9.3 | 1 | 1 |  | 2 | 1 | 89 | 
3 | CCN(CC)Cc1cc(Nc2ccnc3cc(Cl)ccc23)cc(-c2ccccc2C(F)(F)F)c1O | 1.1 | 20.7 | 25.5 | 0.3 | 3.1 |  | -0.3 | 12.5 | 30.7 | 18.5 | 5 | 4 | 1 | 4 | 1 | 34.7 | 
4 | CCCCN(CCCC)Cc1cc(Nc2ccnc3cc(Cl)ccc23)cc(-c2ccc(Cl)cc2)c1O | 0.2 | 34.4 | 12.6 | 0.4 | 2 | 17 | 0.2 | 4.6 | 24 | 8.2 |  |  |  | 3 |  |  | 
5 | CCN(CC)Cc1cc(Nc2ccnc3cc(Cl)ccc23)cc(-c2ccc(O)cc2)c1O |  | 4.1 | 4.8 |  |  | 6.8 |  | -0.2 | 3.8 | 0.8 |  | 2 |  | 1 |  | 320 | 
6 | CCN(CC)Cc1cc(Nc2ccnc3cc(Cl)ccc23)cc(-c2ccccc2Cl)c1O | 4.7 |  |  | 0.7 | 14.7 | 41.9 | 0.3 | 17.2 | 41.9 |  | 4 | 4 | 5 | 5 | 5 | 15.3 | 2
7 | CCN(CC)Cc1cc(Nc2ccnc3cc(Cl)ccc23)cc(-c2cccc3ccccc23)c1O | -0.3 | 8.1 | 5.8 | 0.1 | 0.7 | 6.6 | -0.1 | 0.3 | 11.2 | 2.3 |  | 1 |  | 2 |  | 4200 | 
8 | CCN(CC)Cc1cc(Nc2ccnc3cc(Cl)ccc23)cc(-c2c(F)cccc2F)c1O | 7.9 | 36.8 | 24.1 | 0.1 | 8.3 |  | 2.7 | 12.2 |  | 16.9 | 5 | 5 | 1 | 4 | 2 | 23.7 | 1
9 | CCN(CC)Cc1cc(Nc2ccnc3cc(Cl)ccc23)cc(-c2ccc(SC)cc2)c1O | 0.5 | 13.6 | 10 | 0.5 | 1.3 | 19.2 | 0.1 | 6.7 | 25.3 | 9.1 |  | 2 |  | 4 |  | 151 | 
10 | CCN(CC)Cc1cc(Nc2ccnc3cc(Cl)ccc23)cc(-c2ccc(C)cc2)c1O | 0.4 | 20.5 | 6.5 | 0.4 | 1.6 | 9.7 | 0.4 | 3.3 | 14.5 | 4.5 |  |  |  |  |  | 1530 | 
